≈ marks a conversion by molar mass, not a printed value.
Experiments:
Punta Toro virus = experiment: Antiviral activity against Punta Toro virus infected in african green monkey Vero cells assessed as protection from virus-induced cytopathogenicity by MTT assay; format: functional, organism-based
Human alphaherpesvirus 1 [1] = experiment: Antiviral activity against Herpes simplex virus 1 KOS infected in HEL cells assessed as protection from virus-induced cytopathogenicity after 2 to 3 days by MTT assay; format: functional, organism-based; settings: Human alphaherpesvirus 1, KOS
Influenza B virus = experiment: Antiviral activity against Influenza B virus infected in MDCK cells assessed as protection from virus-induced cytopathogenicity after 6 to 7 days by MTT assay; format: functional, organism-based
Felid alphaherpesvirus 1 = experiment: Antiviral activity against Feline herpesvirus infected in cat CRFK cells assessed as protection from virus-induced cytopathogenicity by MTT assay; format: functional, organism-based; settings: Felid alphaherpesvirus 1, CRFK
[2] = system: Respiratory syncytial virus; experiment: Antiviral activity against Respiratory syncytial virus infected in human HeLa cells assessed as protection from virus-induced cytopathogenicity after 4 days by MTT assay; format: functional, organism-based; settings: 96 h
Feline coronavirus = experiment: Antiviral activity against Feline coronavirus infected in cat CRFK cells assessed as protection from virus-induced cytopathogenicity by MTT assay; format: functional, organism-based; settings: Alphacoronavirus 1, CRFK
Coxsackievirus B4 [3] = experiment: Antiviral activity against Human coxsackievirus B4 infected in african green monkey Vero cells assessed as protection from virus-induced cytopathogenicity after 2 days by MTT assay; format: functional, organism-based; settings: Enterovirus B, 48 h
Proteus mirabilis = experiment: Antibacterial activity against Proteus mirabilis after 24 hrs by broth microdilution method; format: functional; settings: Proteus mirabilis, 24 h; read-out: MIC
Method in brief: (§1)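 Clinical isolates. Each dilution received 100 μl of 0.5 McFarland fresh culture. Solvent (DMSO), growth and standard controls were included. Tubes were incubated at 37 °C for 24 h. MIC is the highest dilution showing no turbidity. Tests were run in triplicate, with at least two repetitions.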

Vero [4] = experiment: Cytotoxicity against Sindbis virus infected african green monkey Vero cells by trypan blue exclusion method; format: cell-based; settings: chlorocebus sabaeus, vero
Method in brief: (§2)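 Uninfected confluent cultures were run in parallel with the infected cultures. Medium was replaced by 1 ml maintenance medium with serial compound concentrations; cell controls received no compound. Cultures were incubated at 37 °C. After 2 and 7 days, compound was withdrawn and viability was determined by trypan blue exclusion.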

[5] = Cytotoxicity against Feline herpesvirus infected cat CRFK cells by trypan blue exclusion method; format: cell-based, Felis catus; settings: crfk; method in brief: as §2
Human alphaherpesvirus 2 = experiment: Antiviral activity against Herpes simplex virus 2 G infected in HEL cells assessed as protection from virus-induced cytopathogenicity after 2 to 3 days by MTT assay; format: functional, organism-based; settings: Human alphaherpesvirus 2, strain G
Influenza A virus [6] = experiment: Antiviral activity against Influenza A virus H3N2 infected in MDCK cells assessed as protection from virus-induced cytopathogenicity after 6 to 7 days by MTT assay; format: functional, organism-based
HeLa [7] = experiment: Cytotoxicity against Respiratory syncytial virus infected human HeLa cells by trypan blue exclusion method; format: cell-based; settings: hela; method in brief: as §2
Vero [8] = experiment: Cytotoxicity against PIV 3 infected african green monkey Vero cells by trypan blue exclusion method; format: cell-based; settings: chlorocebus sabaeus, vero; method in brief: as §2
HEL [9] = experiment: Cytotoxicity against Herpes simplex virus 1 KOS infected HEL cells by trypan blue exclusion method; format: cell-based; settings: human, hel; method in brief: as §2
Sindbis virus = experiment: Antiviral activity against Sindbis virus infected in african green monkey Vero cells assessed as protection from virus-induced cytopathogenicity after 2 to 3 days by MTT assay; format: functional, organism-based
Human alphaherpesvirus 1 [10] = experiment: Antiviral activity against acyclovir-sensitive Herpes simplex virus 1 KOS infected in HEL cells assessed as protection from virus-induced cytopathogenicity after 2 to 3 days by MTT assay; format: functional, organism-based; settings: Human alphaherpesvirus 1, KOS
Streptococcus viridans = experiment: Antibacterial activity against Streptococcus viridans after 24 hrs by broth microdilution method; format: functional; settings: Streptococcus viridans, 24 h; read-out: MIC; method in brief: as §1
Vero [11] = experiment: Cytotoxicity against Human coxsackievirus B4 infected african green monkey Vero cells by trypan blue exclusion method; format: cell-based; settings: chlorocebus sabaeus, vero; method in brief: as §2
HEL [12] = experiment: Cytotoxicity against acyclovir-sensitive Herpes simplex virus 1 KOS infected HEL cells by trypan blue exclusion method; format: cell-based; settings: human; method in brief: as §2
MDCK [13] = experiment: Cytotoxicity against Influenza B virus infected MDCK cells by trypan blue exclusion method; format: cell-based, Canis lupus familiaris; settings: dog
[14] = Cytotoxicity against Feline coronavirus infected cat CRFK cells by trypan blue exclusion method; format: cell-based, Felis catus; settings: crfk; method in brief: as §2
Influenza A virus [15] = experiment: Antiviral activity against Influenza A virus H1N1 infected in MDCK cells assessed as protection from virus-induced cytopathogenicity after 6 to 7 days by MTT assay; format: functional, organism-based
HEL [16] = experiment: Cytotoxicity against Vaccinia virus infected HEL cells by trypan blue exclusion method; format: cell-based; settings: human, hel; method in brief: as §2
MDCK [17] = experiment: Cytotoxicity against Influenza A virus subtype H3N2 infected MDCK cells by trypan blue exclusion method; format: cell-based, Canis lupus familiaris; settings: dog
HEL [18] = experiment: Cytotoxicity against Herpes simplex virus 2 G infected HEL cells by trypan blue exclusion method; format: cell-based; settings: human, hel; method in brief: as §2
Coxsackievirus B4 [19] = experiment: Antiviral activity against Human coxsackievirus B4 infected in human HeLa cells assessed as protection from virus-induced cytopathogenicity after 2 days by MTT assay; format: functional, organism-based; settings: Enterovirus B, 48 h
HeLa [20] = experiment: Cytotoxicity against VSV infected human HeLa cells by trypan blue exclusion method; format: cell-based; settings: hela; method in brief: as §2
Vero [21] = experiment: Cytotoxicity against Reovirus 1 infected african green monkey Vero cells by trypan blue exclusion method; format: cell-based; settings: chlorocebus sabaeus, vero; method in brief: as §2
Human respirovirus 3 = experiment: Antiviral activity against PIV 3 infected in african green monkey Vero cells assessed as protection from virus-induced cytopathogenicity after 6 to 7 days by MTT assay; format: functional, organism-based; settings: Human respirovirus 3, Vero
[22] = system: Mammalian orthoreovirus 1; experiment: Antiviral activity against Reovirus 1 infected in african green monkey Vero cells assessed as protection from virus-induced cytopathogenicity after 6 to 7 days by MTT assay; format: functional, organism-based; settings: Mammalian orthoreovirus 1, Vero
HEL [23] = experiment: Cytotoxicity against VSV infected HEL cells by trypan blue exclusion method; format: cell-based; settings: human, hel; method in brief: as §2
MDCK [24] = experiment: Cytotoxicity against Influenza A virus subtype H1N1 infected MDCK cells by trypan blue exclusion method; format: cell-based, Canis lupus familiaris; settings: dog
Vero [25] = experiment: Cytotoxicity against Punta Toro virus infected african green monkey Vero cells by trypan blue exclusion method; format: cell-based; settings: chlorocebus sabaeus, vero; method in brief: as §2
HeLa [26] = experiment: Cytotoxicity against Human coxsackievirus B4 infected human HeLa cells by trypan blue exclusion method; format: cell-based; settings: hela; method in brief: as §2
[27] = system: Vesicular stomatitis virus; experiment: Antiviral activity against VSV infected in human HeLa cells assessed as protection from virus-induced cytopathogenicity after 1 to 2 days by MTT assay; format: functional, organism-based
[28] = system: Human immunodeficiency virus 2; experiment: Antiviral activity against HIV2 ROD infected in human MT4 cells assessed as protection from virus-induced cytopathogenicity after 5 days by MTT assay; format: functional, organism-based; settings: Human immunodeficiency virus 2, ISOLATE ROD, MT4, 120 h
Method in brief: (§3)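 MT-4 cells at 3 × 10^4 per well were infected with HIV (IIIB or ROD) at 50% cell culture infective doses. Graded compound concentrations were added immediately after infection. Plates were incubated for 5 days at 37 °C and viable cells were counted by MTT.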

[29] = Cytotoxicity against HIV1 3B-infected human MT4 cells by MTT assay; format: cell-based; settings: MT4 cells infected with HIV-1 3B
Method in brief: (§4)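 MT-4 cells (3 × 10^4 per well) were cultured in microdilution trays with various concentrations of compound, then incubated 5 days at 37 °C, and viable cell number was read by MTT.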

[30] = Cytotoxicity against HIV2 ROD infected human MT4 cells by MTT assay; format: cell-based; settings: MT4 cells infected with HIV-2 ROD; method in brief: as §4
[31] = system: Vesicular stomatitis virus; experiment: Antiviral activity against VSV infected in HEL cells assessed as protection from virus-induced cytopathogenicity after 1 to 2 days by MTT assay; format: functional, organism-based
[32] = system: Human immunodeficiency virus 1; experiment: Antiviral activity against HIV1 3B-infected in human MT4 cells assessed as protection from virus-induced cytopathogenicity after 5 days by MTT assay; format: functional, organism-based; settings: Human immunodeficiency virus 1, 3B, MT4, 120 h; method in brief: as §3

COc1cc(/C=C/C(=O)CC(=O)/C=C/c2ccc(O)c(OC)c2)ccc1O [CURCUMIN]
EC50 (Punta Toro virus): > 0.01 µM | EC50 (Human alphaherpesvirus 1 [1]): > 0.01 µM | EC50 (Influenza B virus): > 0.271 µM | EC50 (Felid alphaherpesvirus 1): > 0.271 µM | EC50 [2]: > 0.01 µM | EC50 (Feline coronavirus): > 0.271 µM | EC50 (Coxsackievirus B4 [3]): > 0.01 µM | MIC (Proteus mirabilis): 1.23 µM (≈ 0.453 µg/mL) | CC50 (Vero [4]): 0.054 µM | CC50 [5]: > 0.271 µM | EC50 (Human alphaherpesvirus 2): 0.01 µM | EC50 (Influenza A virus [6]): > 0.271 µM | CC50 (HeLa [7]): ≥ 0.01 µM | CC50 (Vero [8]): 0.054 µM | CC50 (HEL [9]): ≥ 0.01 µM | EC50 (Sindbis virus): > 0.01 µM | EC50 (Human alphaherpesvirus 1 [10]): 0.01 µM | MIC (Streptococcus viridans): 2.47 µM (≈ 0.91 µg/mL) | CC50 (Vero [11]): 0.054 µM | CC50 (HEL [12]): > 0.002 µM | CC50 (MDCK [13]): > 0.092 µM | CC50 [14]: > 0.271 µM | EC50 (Influenza A virus [15]): > 0.271 µM | CC50 (HEL [16]): > 0.002 µM | CC50 (MDCK [17]): > 0.092 µM | CC50 (HEL [18]): > 0.002 µM | EC50 (Coxsackievirus B4 [19]): > 0.01 µM | CC50 (HeLa [20]): ≥ 0.01 µM | CC50 (Vero [21]): 0.054 µM | EC50 (Human respirovirus 3): > 0.01 µM | EC50 [22]: > 0.01 µM | CC50 (HEL [23]): > 0.002 µM | CC50 (MDCK [24]): > 0.092 µM | CC50 (Vero [25]): 0.054 µM | CC50 (HeLa [26]): ≥ 0.01 µM | EC50 [27]: > 0.01 µM

COc1cc(/C=C/C(=O)C(CCOC(=O)CCC(NC(=O)c2ccc(NCc3cnc4nc(N)[nH]c(=O)c4n3)cc2)C(=O)O)C(=O)/C=C/c2ccc(O)c(OC)c2)ccc1O (stereo not given)
IC50 [28]: 0.065 µM | EC50 (Punta Toro virus): > 0.011 µM | EC50 (Human alphaherpesvirus 1 [1]): > 0.011 µM | EC50 (Influenza B virus): > 0.011 µM | EC50 (Felid alphaherpesvirus 1): > 0.011 µM | EC50 [2]: > 0.011 µM | EC50 (Feline coronavirus): > 0.011 µM | EC50 (Coxsackievirus B4 [3]): > 0.011 µM | MIC (Proteus mirabilis): 0.09 µM (≈ 0.0752 µg/mL) | CC50 (Vero [4]): > 0.011 µM | CC50 [5]: > 0.011 µM | EC50 (Human alphaherpesvirus 2): > 0.011 µM | EC50 (Influenza A virus [6]): > 0.011 µM | CC50 (HeLa [7]): > 0.011 µM | CC50 (Vero [8]): > 0.011 µM | CC50 (HEL [9]): > 0.011 µM | EC50 (Sindbis virus): > 0.011 µM | EC50 (Human alphaherpesvirus 1 [10]): > 0.011 µM | CC50 [29]: > 0.063 µM | CC50 [30]: > 0.065 µM | CC50 (Vero [11]): > 0.011 µM | CC50 (HEL [12]): > 0.011 µM | CC50 (MDCK [13]): > 0.011 µM | CC50 [14]: > 0.011 µM | EC50 (Influenza A virus [15]): > 0.011 µM | CC50 (HEL [16]): > 0.011 µM | CC50 (MDCK [17]): > 0.011 µM | CC50 (HEL [18]): > 0.011 µM | EC50 (Coxsackievirus B4 [19]): > 0.011 µM | EC50 [31]: > 0.011 µM | CC50 (HeLa [20]): > 0.011 µM | CC50 (Vero [21]): > 0.011 µM | EC50 (Human respirovirus 3): > 0.011 µM | EC50 [22]: > 0.011 µM | CC50 (HEL [23]): > 0.011 µM | IC50 [32]: 0.063 µM | CC50 (MDCK [24]): > 0.011 µM | CC50 (HeLa [26]): > 0.011 µM | EC50 [27]: > 0.011 µM

Nc1ncnc2c1ncn2C[C@H](O)CO [(S)-DHPA]
EC50 (Punta Toro virus): > 250 µM | EC50 [2]: 146 µM | EC50 (Coxsackievirus B4 [3]): > 250 µM | CC50 (Vero [4]): > 250 µM | CC50 (HeLa [7]): > 250 µM | CC50 (Vero [8]): > 250 µM | EC50 (Sindbis virus): > 250 µM | CC50 (Vero [11]): > 250 µM | CC50 (HeLa [20]): > 250 µM | CC50 (Vero [21]): > 250 µM | EC50 (Human respirovirus 3): > 250 µM | EC50 [22]: > 250 µM | CC50 (Vero [25]): > 250 µM | CC50 (HeLa [26]): > 250 µM | EC50 [27]: 146 µM

From ChEMBL document CHEMBL1154855 (Eur J Med Chem, 2010)
